How the values were obtained:
Format in all cases: functional
Rattus norvegicus [1] = test: Compound was tested for hypolipidemic activity in male Sprague-Dawley rats by measuring amount of liver cholesterol after administration of 770 mg dose per kg of diet
Summary of the method: (§1)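 Orotic acid liver-lipid model: groups of six male Sprague-Dawley rats unless noted. Test compound mixed into the orotic acid diet at the stated mg/kg diet. Diet and water ad libitum for 14 days, with growth and diet intake monitored. Impaired growth with normal intake was taken as toxicity. At sacrifice, liver homogenized in cold 0.63 M phosphate buffer, pH 7.4. Liver triglyceride and cholesterol reported as mg/g wet liver.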

Rattus norvegicus [2] = test: Compound was tested for hypolipidemic activity in male Sprague-Dawley rats by measuring amount of liver triglyceride after administration of 770 mg dose per kg of diet; summary of the method: as §1
Rattus norvegicus [3] = test: Compound was tested for hypolipidemic activity in male Sprague-Dawley rats by measuring change in body weight after administration of 770 mg dose per kg of diet; summary of the method: as §1
Rattus norvegicus [4] = test: Compound was tested for hypolipidemic activity in male Sprague-Dawley rats by measuring amount of liver triglyceride after administration of 635 mg dose per kg of diet; summary of the method: as §1
Rattus norvegicus [5] = test: Compound was tested for hypolipidemic activity in male Sprague-Dawley rats by measuring change in body weight after administration of 635 mg dose per kg of diet; summary of the method: as §1
Rattus norvegicus [6] = test: Compound was tested for hypolipidemic activity in male Sprague-Dawley rats by measuring amount of liver cholesterol after administration of 635 mg dose per kg of diet; summary of the method: as §1
Rattus norvegicus [7] = test: Compound was tested for hypolipidemic activity in male Sprague-Dawley rats by measuring amount of liver triglyceride after administration of 729 mg dose per kg of diet; summary of the method: as §1
Rattus norvegicus [8] = test: Compound was tested for hypolipidemic activity in male Sprague-Dawley rats by measuring amount of liver cholesterol after administration of 729 mg dose per kg of diet; summary of the method: as §1
Rattus norvegicus [9] = test: Compound was tested for hypolipidemic activity in male Sprague-Dawley rats by measuring change in body weight after administration of 729 mg dose per kg of diet; summary of the method: as §1
Rattus norvegicus [10] = test: Compound was tested for hypolipidemic activity in male Sprague-Dawley rats by measuring amount of liver cholesterol after administration of 400 mg dose per kg of diet; summary of the method: as §1
Rattus norvegicus [11] = species on record: Rattus norvegicus; test: The activity relative to DPTH in liver cholesterol
Summary of the method: (§2)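 Relative activity is the midpoint dose from the orotic acid rat dose-response curves compared against DPTH, with DPTH set to 1.00. Calculated separately for liver cholesterol and for liver triglyceride.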

Rattus norvegicus [12] = test: Compound was tested for hypolipidemic activity in male Sprague-Dawley rats by measuring amount of liver triglyceride after administration of 200 mg dose per kg of diet; summary of the method: as §1
Rattus norvegicus [13] = test: Compound was tested for hypolipidemic activity in male Sprague-Dawley rats by measuring amount of liver triglyceride after administration of 400 mg dose per kg of diet; summary of the method: as §1
Rattus norvegicus [14] = species on record: Rattus norvegicus; test: The concentration required to reduce liver cholesterol half-way from the average orotic acid level to the basal level
Summary of the method: (§3)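 Dose-response testing in the 14-day orotic acid diet model, six male Sprague-Dawley rats per group. Midpoint dose (mg/kg diet) read from dose-response curves as the dietary level that brings liver cholesterol or triglyceride half-way between the orotic-acid-fed control and a basal control given no orotic acid.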

Rattus norvegicus [15] = test: Compound was tested for hypolipidemic activity in male Sprague-Dawley rats by measuring change in body weight after administration of 200 mg dose per kg of diet; summary of the method: as §1
Rattus norvegicus [16] = test: Compound was tested for hypolipidemic activity in male Sprague-Dawley rats by measuring amount of liver triglyceride after administration of 600 mg dose per kg of diet; summary of the method: as §1
Rattus norvegicus [17] = species on record: Rattus norvegicus; test: The activity relative to DPTH. […] in liver cholesterol.; summary of the method: as §2
Rattus norvegicus [18] = species on record: Rattus norvegicus; test: The activity relative to DPTH. in liver triglyceride.; summary of the method: as §2
Rattus norvegicus [19] = test: Compound was tested for hypolipidemic activity in male Sprague-Dawley rats by measuring amount of liver cholesterol after administration of 600 mg dose per kg of diet; summary of the method: as §1
Rattus norvegicus [20] = test: Compound was tested for hypolipidemic activity in male Sprague-Dawley rats by measuring change in body weight after administration of 400 mg dose per kg of diet; summary of the method: as §1
Rattus norvegicus [21] = test: Compound was tested for hypolipidemic activity in male Sprague-Dawley rats by measuring amount of liver cholesterol after administration of 200 mg dose per kg of diet; summary of the method: as §1
Rattus norvegicus [22] = species on record: Rattus norvegicus; test: The activity relative to DPTH in liver triglyceride; summary of the method: as §2
Rattus norvegicus [23] = test: Compound was tested for hypolipidemic activity in male Sprague-Dawley rats by measuring change in body weight after administration of 600 mg dose per kg of diet; summary of the method: as §1
Rattus norvegicus [24] = species on record: Rattus norvegicus; test: The concentration required to reduce liver triglyceride half-way from the average orotic acid level to the basal level; summary of the method: as §3
Rattus norvegicus [25] = test: Compound was tested for hypolipidemic activity in male Sprague-Dawley rats by measuring amount of liver cholesterol after administration of 750 mg dose per kg of diet; summary of the method: as §1
Rattus norvegicus [26] = test: Compound was tested for hypolipidemic activity in male Sprague-Dawley rats by measuring amount of liver triglyceride after administration of 750 mg dose per kg of diet; summary of the method: as §1
Rattus norvegicus [27] = test: Compound was tested for hypolipidemic activity in male Sprague-Dawley rats by measuring change in body weight after administration of 750 mg dose per kg of diet; summary of the method: as §1
Rattus norvegicus [28] = test: Compound was tested for hypolipidemic activity in male Sprague-Dawley rats by measuring amount of liver cholesterol after administration of 735 mg dose per kg of diet; summary of the method: as §1
Rattus norvegicus [29] = test: Compound was tested for hypolipidemic activity in male Sprague-Dawley rats by measuring amount of liver triglyceride after administration of 735 mg dose per kg of diet; summary of the method: as §1
Rattus norvegicus [30] = test: Compound was tested for hypolipidemic activity in male Sprague-Dawley rats by measuring change in body weight after administration of 735 mg dose per kg of diet; summary of the method: as §1
Rattus norvegicus [31] = test: Compound was tested for hypolipidemic activity in male Sprague-Dawley rats by measuring amount of liver triglyceride after administration of 100 mg dose per kg of diet; summary of the method: as §1
Rattus norvegicus [32] = test: Compound was tested for hypolipidemic activity in male Sprague-Dawley rats by measuring change in body weight after administration of 100 mg dose per kg of diet; summary of the method: as §1
Rattus norvegicus [33] = test: Compound was tested for hypolipidemic activity in male Sprague-Dawley rats by measuring amount of liver cholesterol after administration of 100 mg dose per kg of diet; summary of the method: as §1

Compound: O=C1N(c2ccccc2)C(=S)NC1(c1ccccc1)c1ccccc1
- Liver cholesterol (Rattus norvegicus [1]): 8.6 mg/g
- Liver TG (Rattus norvegicus [2]): 42 mg/g
- Body weight change (Rattus norvegicus [3]): 91 g

Compound: COc1ccc(C2(c3ccccc3)NC(=S)NC2=O)cc1 (racemic)
- Liver TG (Rattus norvegicus [4]): 70 mg/g
- Body weight change (Rattus norvegicus [5]): 144 g
- Liver cholesterol (Rattus norvegicus [6]): 23.1 mg/g

Compound: CCCCN1C(=O)C(c2ccccn2)(c2ccccn2)NC1=S
- Liver TG (Rattus norvegicus [7]): 85 mg/g
- Liver cholesterol (Rattus norvegicus [8]): 12.2 mg/g
- Body weight change (Rattus norvegicus [9]): 140 g

Compound: CCCCN1C(=O)C(c2ccccc2)(c2ccccc2)NC1=S
- Liver cholesterol (Rattus norvegicus [10]): 10.7 mg/g
- Relative activity (Rattus norvegicus [11]): 0.71
- Liver TG (Rattus norvegicus [12]): 97 mg/g
- Liver TG (Rattus norvegicus [13]): 70 mg/g
- Cholesterol (Rattus norvegicus [14]): 340 mg kg-1 diet
- Midpoint dose (Rattus norvegicus [14]): 340 mg/kg
- Body weight change (Rattus norvegicus [15]): 185 g
- Liver TG (Rattus norvegicus [16]): 19 mg/g
- Cholesterol (Rattus norvegicus [17]): 0.71
- TG (Rattus norvegicus [18]): 0.22
- Liver cholesterol (Rattus norvegicus [19]): 4.2 mg/g
- Body weight change (Rattus norvegicus [20]): 210 g
- Liver cholesterol (Rattus norvegicus [21]): 17.8 mg/g
- Relative activity (Rattus norvegicus [22]): 0.22
- Body weight change (Rattus norvegicus [23]): 134 g
- Midpoint dose (Rattus norvegicus [24]): 450 mg/kg
- TG (Rattus norvegicus [24]): 450 mg kg-1 diet

Compound: O=C1NC(=S)NC1(c1ccccc1)c1ccccc1 [THIOPHENYTOIN]
- Relative activity (Rattus norvegicus [11]): 1
- Midpoint dose (Rattus norvegicus [14]): 240 mg/kg
- Liver TG (Rattus norvegicus [16]): 16 mg/g
- Liver cholesterol (Rattus norvegicus [19]): 3 mg/g
- Relative activity (Rattus norvegicus [22]): 1
- Body weight change (Rattus norvegicus [23]): 136 g
- Midpoint dose (Rattus norvegicus [24]): 100 mg/kg

Compound: O=C1NC(=S)NC1(c1ccc(Cl)cc1)c1ccc(Cl)cc1
- Liver cholesterol (Rattus norvegicus [25]): 13.2 mg/g
- Liver TG (Rattus norvegicus [26]): 82 mg/g
- Body weight change (Rattus norvegicus [27]): 91 g

Compound: O=C1NC(=S)NC1(c1ccccc1)c1ccc(O)cc1 (racemic)
- Liver TG (Rattus norvegicus [4]): 48 mg/g
- Body weight change (Rattus norvegicus [5]): 130 g
- Liver cholesterol (Rattus norvegicus [6]): 9.1 mg/g

Compound: COc1ccc(C2(c3ccc(OC)cc3)NC(=S)NC2=O)cc1
- Liver cholesterol (Rattus norvegicus [28]): 21.6 mg/g
- Liver TG (Rattus norvegicus [29]): 82 mg/g
- Body weight change (Rattus norvegicus [30]): 135 g

Compound: O=C1NC(=S)NC1(c1ccccn1)c1ccccn1
- Liver cholesterol (Rattus norvegicus [10]): 2.8 mg/g
- Relative activity (Rattus norvegicus [11]): 1.33
- Liver TG (Rattus norvegicus [12]): 72 mg/g
- Liver TG (Rattus norvegicus [31]): 100 mg/g
- Liver TG (Rattus norvegicus [13]): 28 mg/g
- Body weight change (Rattus norvegicus [32]): 180 g
- Midpoint dose (Rattus norvegicus [14]): 180 mg/kg
- Body weight change (Rattus norvegicus [15]): 181 g
- Liver TG (Rattus norvegicus [16]): 16 mg/g
- Liver cholesterol (Rattus norvegicus [19]): 3 mg/g
- Body weight change (Rattus norvegicus [20]): 203 g
- Liver cholesterol (Rattus norvegicus [21]): 10.3 mg/g
- Liver cholesterol (Rattus norvegicus [33]): 17 mg/g
- Relative activity (Rattus norvegicus [22]): 0.43
- Body weight change (Rattus norvegicus [23]): 132 g
- Midpoint dose (Rattus norvegicus [24]): 235 mg/kg
